Measurements: ChEMBL document CHEMBL4834477, “Synthesis and biological evaluation of novel purinyl quinazolinone derivatives as PI3Kδ-specific inhibitors for the treatment of hematologic malignancies” (Bioorg Med Chem, 2021)
pIC50: −log10 of the molar value. The source made the active and inactive calls. No cut-off for these calls is given here.

Tests used:
[1] = system: SU-DHL-5; experiment: Antiproliferative activity against human SU-DHL-5 cells assessed as cell viability at 10 uM by CellTiter-Glo luminescent cell viability assay (reference value: 100%); format: functional; conditions: read-out: Activity
[2] = biological target: T1, Phosphatidylinositol 4,5-bisphosphate 3-kinase catalytic subunit delta isoform (Homo sapiens) (UniProt O00329); experiment: Inhibition of PI3Kdelta in human SU-DHL-5 cells assessed as inhibition of S6 phosphorylation at 1 to 5 uM measured after 3 hrs by western blot assay; format: cell-based; conditions: dose 1-5 µM
T1 sequence (whole entry): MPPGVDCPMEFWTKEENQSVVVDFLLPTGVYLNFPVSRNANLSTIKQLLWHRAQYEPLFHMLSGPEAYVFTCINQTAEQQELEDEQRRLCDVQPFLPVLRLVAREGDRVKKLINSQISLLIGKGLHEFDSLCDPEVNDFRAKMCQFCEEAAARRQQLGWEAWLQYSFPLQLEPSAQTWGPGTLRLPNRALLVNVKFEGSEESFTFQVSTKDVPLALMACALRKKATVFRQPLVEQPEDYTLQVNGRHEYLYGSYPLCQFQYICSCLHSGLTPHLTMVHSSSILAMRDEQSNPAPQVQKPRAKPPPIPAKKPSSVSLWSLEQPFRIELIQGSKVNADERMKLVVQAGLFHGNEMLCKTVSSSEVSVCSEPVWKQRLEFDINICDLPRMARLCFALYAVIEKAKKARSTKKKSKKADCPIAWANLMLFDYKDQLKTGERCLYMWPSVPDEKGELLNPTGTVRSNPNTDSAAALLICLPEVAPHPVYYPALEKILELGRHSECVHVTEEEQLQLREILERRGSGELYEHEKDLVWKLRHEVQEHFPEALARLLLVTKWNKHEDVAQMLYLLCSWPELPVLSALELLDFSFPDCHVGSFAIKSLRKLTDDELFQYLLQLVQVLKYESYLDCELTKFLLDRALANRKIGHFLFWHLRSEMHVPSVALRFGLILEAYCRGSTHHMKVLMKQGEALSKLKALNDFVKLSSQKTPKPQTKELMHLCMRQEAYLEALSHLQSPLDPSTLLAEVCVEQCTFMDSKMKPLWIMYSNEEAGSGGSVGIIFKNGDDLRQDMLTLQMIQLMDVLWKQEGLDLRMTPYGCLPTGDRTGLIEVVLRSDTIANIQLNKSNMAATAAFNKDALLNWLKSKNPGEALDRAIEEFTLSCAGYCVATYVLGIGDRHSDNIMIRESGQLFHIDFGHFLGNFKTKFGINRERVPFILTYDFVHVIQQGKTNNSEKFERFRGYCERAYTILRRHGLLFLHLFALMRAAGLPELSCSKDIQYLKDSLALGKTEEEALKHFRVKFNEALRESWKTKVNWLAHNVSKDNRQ
Procedure, shortened: (§1)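 Treatment lasted 3 h: SUDHL-5 at 1 μM, MOLT-4 at 5 μM. Cells washed twice in cold PBS and lysed. Proteins resolved on 10–12% SDS-PAGE and blotted to PVDF. Probed for p-AKT S473, p-AKT T308, p-S6 and p-4E-BP1, with β-actin as loading control.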

[3] = biological target: T1, Phosphatidylinositol 4,5-bisphosphate 3-kinase catalytic subunit delta isoform (Homo sapiens); experiment: Inhibition of PI3Kdelta in human MOLT-4 cells assessed as inhibition of S6 phosphorylation at 1 to 5 uM measured after 3 hrs by western blot assay; format: cell-based; conditions: dose 1-5 µM; procedure, shortened: as §1
[4] = biological target: T1, Phosphatidylinositol 4,5-bisphosphate 3-kinase catalytic subunit delta isoform (Homo sapiens); experiment: Inhibition of PI3Kdelta in human MOLT-4 cells assessed as inhibition of 4EBP1 phosphorylation at 1 to 5 uM measured after 3 hrs by western blot assay; format: cell-based; conditions: dose 1-5 µM; procedure, shortened: as §1
[5] = system: SU-DHL10; experiment: Induction of apoptosis in human SU-DHL-10 cells assessed as necrotic cells at 20 uM measured after 24 hrs by AnnexinV-FITC/PI staining based flowcytometry method (reference value: 0.2%); format: functional
Procedure, shortened: (§2)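 Cells exposed to 20 μM compound for 24 h, washed with cold PBS, and stained with Annexin V-FITC and propidium iodide for 15 min at room temperature. Viable, early apoptotic, late apoptotic and necrotic populations quantified by flow cytometry.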

[6] = system: MOLT-4; experiment: Induction of apoptosis in human MOLT-4 cells assessed as viable cells at 20 uM measured after 24 hrs by AnnexinV-FITC/PI staining based flowcytometry method (reference value: 95.3%); format: functional; conditions: read-out: Activity; procedure, shortened: as §2
[7] = system: MOLT-4; experiment: Induction of apoptosis in human MOLT-4 cells assessed as early apoptotic cells at 20 uM measured after 24 hrs by AnnexinV-FITC/PI staining based flowcytometry method (reference value: 2.04%); format: functional; procedure, shortened: as §2
[8] = system: MOLT-4; experiment: Induction of apoptosis in human MOLT-4 cells assessed as necrotic cells at 20 uM measured after 24 hrs by AnnexinV-FITC/PI staining based flowcytometry method (reference value: 0.51%); format: functional; procedure, shortened: as §2
[9] = system: MOLT-4; experiment: Antitumour activity against human MOLT-4 cells xenografted in Balb/c nude mouse assessed as inhibition of tumour growth at 10 mg/kg, po administered via gavage qd for 57 days; format: functional; conditions: MOLT-4, po, 1368 h, time 57 day, read-out: TGI
Procedure, shortened: (§3)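 MOLT-4 cells (2×10^6 in 0.1 mL D-PBS) implanted subcutaneously on the back of BALB/c-nude mice. Once tumours grew, mice were dosed daily by oral gavage at 10 mg/kg for 57 consecutive days. Tumours measured by caliper, with volume = ½ × […]. Body weight was tracked over the same period.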

[10] = Toxicity in Balb/c nude mouse xenografted with human MOLT-4 cells assessed as changes in body weight at 10 mg/kg, po administered via gavage qd for 57 days; format: organism-based; conditions: in vivo, 1368 h, dose 10 mg/kg/day, time 57 day; procedure, shortened: as §3
[11] = AUC (last) in Sprague-Dawley rat at 3 mg/kg, po measured for 24 hrs by LC-MS/MS analysis; format: ADME, organism-based; set-up: route oral, time 24 hrs, dose 3 mg/kg; conditions: in vivo
Procedure, shortened: (§4)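 Sprague-Dawley rats dosed orally at 1 or 3 mg/kg, three animals per group. Blood sampled at 0.25, 0.5, 1, 2, 4, 8 and 24 h post-dose. Plasma separated by centrifugation, extracted and quantified by LC-MS/MS. PK parameters (Cmax, AUClast, Tmax, t1/2) derived by non-compartmental software.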

[12] = Cmax in Sprague-Dawley rat at 3 mg/kg, po measured for 24 hrs by LC-MS/MS analysis; format: ADME, organism-based; set-up: route oral, time 24 hrs, dose 3 mg/kg; conditions: in vivo; procedure, shortened: as §4
[13] = Tmax in Sprague-Dawley rat at 3 mg/kg, po measured for 24 hrs by LC-MS/MS analysis; format: ADME, organism-based; conditions: in vivo; procedure, shortened: as §4
[14] = Half life in Sprague-Dawley rat at 3 mg/kg, po measured for 24 hrs by LC-MS/MS analysis; format: ADME, organism-based; conditions: in vivo; procedure, shortened: as §4
[15] = Cytotoxicity against human MRC5 cells assessed as inhibition of cell viability at 20 uM measured after 48 hrs by MTT assay; format: cell-based; conditions: read-out: INH
Procedure, shortened: (§5)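 MTT assay in MRC-5 cells seeded at 2×10^6 cells/mL. Compound given in 1% FBS EMEM for 48 h at 37 °C in CO2. MTT solution then added for 3 h at 37 °C. Medium removed and formazan dissolved in DMSO.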

[16] = system: MRC5; experiment: Cytotoxicity against human MRC5 cells assessed as inhibition of cell viability measured after 48 hrs by MTT assay; format: cell-based; conditions: MRC5, 48 h; procedure, shortened: as §5
[17] = biological target: T1, Phosphatidylinositol 4,5-bisphosphate 3-kinase catalytic subunit delta isoform (Homo sapiens); experiment: Inhibition of PI3Kdelta in human MOLT-4 cells assessed as inhibition of AKT phosphorylation at Thr308 residue at 1 to 5 uM measured after 3 hrs by western blot assay; format: cell-based; conditions: dose 1-5 µM; procedure, shortened: as §1

inhibition [2]	inhibition [3]	inhibition [4]	AUC(0-t) at 24 h [11] [ng·h/mL]	Cmax [12] [ng/mL]	Tmax [13] [h]	half-life [14] [h]	inhibition [17]	Structure (SMILES)	viability at 10 µM [1] [%]	Activity [5] [%]	viability at 20 µM [6] [%]	Activity [7] [%]	Activity [8] [%]	inhibition in vivo at 10 mg/kg/day [9] [%]	Activity [10]	cytotoxicity at 48 h, 20 µM [15] [%]	pIC50 [16]
Active	Active	Active	37.2	11.1	0.5	8.3	Active	Cc1cccc2nc([C@@H](Nc3ncnc4nc[nH]c34)C3CC3)n(-c3ccccc3)c(=O)c12	20.2	4.16	41	13.4	3.3	56.7	Non-Toxic	23.1	4.31
Active	Active	Active	255	41.9	1	7.7	Active	O=c1c2c(F)cccc2nc([C@@H](Nc2ncnc3nc[nH]c23)C2CC2)n1-c1ccccc1	34.8	1.77	49.5	17.8	2.47	55.1	Non-Toxic	3.93	< 4.00
